This is a sample that favours compounds with a hit; in the whole collection about 2.9% have one here.
MEKK3 PB1 HTS = MEKK3-MEK5 PB1 interaction, increase or decrease; actives 1.4% (n = 290,000); binding response (% of control), % at 10 µM; AID 1529; bead-based flow cytometry, Alexa488-MEK5 binding to MEKK3; actives lie on both sides; 0 = blocked by unlabeled MEK5, 100 = vehicle; Q99759;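 active = binding response more than 3 SD above or below the average of its plate-row segment, actives on both sides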;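 also: Alexa488 bead fluorescence after subtracting the streptavidin-only scavenger bead signal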
ATG4B inh = inhibitors of human ATG4B cysteine protease. Q9Y4P1. ATG4B cleavage of LC3-PLA2, NBD-HPC fluorescence, 1 h. inhibition, % at 8.33 µM. actives 0.51% (n = 340,000); in the data active = inhibition above about 40%
Beta2AR agonist = activates human beta-2 adrenergic receptor causing internalization. P07550. Am2.2-beta2AR cells, FAP receptor internalization, flow cytometry. response, % (no concentration beside the values). actives 0.43% (n = 340,000);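 active = response above a set limit, near 3 SD of response in nonfluorescent compounds, cut at about 42% in these data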
Target sequence (P07550 whole entry, looked up): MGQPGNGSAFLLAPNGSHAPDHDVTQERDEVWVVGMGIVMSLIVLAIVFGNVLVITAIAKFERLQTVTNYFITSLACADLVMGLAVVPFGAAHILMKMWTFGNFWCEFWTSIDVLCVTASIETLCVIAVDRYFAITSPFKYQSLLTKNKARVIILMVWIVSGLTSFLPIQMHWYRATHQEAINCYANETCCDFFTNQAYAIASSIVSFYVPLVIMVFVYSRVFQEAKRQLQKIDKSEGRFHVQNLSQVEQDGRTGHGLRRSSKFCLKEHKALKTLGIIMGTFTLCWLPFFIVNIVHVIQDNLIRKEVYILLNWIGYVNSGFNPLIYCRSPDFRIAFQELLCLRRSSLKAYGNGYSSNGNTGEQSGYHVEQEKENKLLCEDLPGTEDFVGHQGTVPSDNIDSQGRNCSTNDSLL
MEKK2 mut-MEK5 = signal of MEK5 binding to mutant human MEKK2 PB1 domain; actives 0.35% (n = 290,000); bead flow cytometry, Alexa488-MEK5 binding to MEKK2 mutant; percent response, % at 10 µM; AID 1530; in the data active = percent response above about 24%, passing the limit was not always enough
Dynein cargo inh = dynein cargo transport inhibition; 3617.4 mouse cells, GR-EGFP nuclear translocation imaging; test concentration mostly 20 µM; stimulated with dexamethasone, 1 µM; active compounds read low; z-score, hits read low; actives 0.47% (n = 220,000);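 active = plate z-score of nuclear minus cytoplasmic receptor signal below a set negative limit, without overly bright fluorescence or cell loss, cut at about -3.5 in these data, passing the limit was not always enough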;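 also: z-score of nuclear minus cytoplasmic ring GR-EGFP intensity difference per well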
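Also added – dexamethasone, 1.0 µM final · Buffer or medium – tet-free, stripped-serum medium · Schedule – induction 48 h, compound 1 h, agonist 30 min · Detection – formaldehyde fixation, Hoechst nuclear stain, 10x automated fluorescence imaging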
MEKK2 WT-MEK5 = raises or lowers MEK5 binding to wildtype human MEKK2 PB1 domain; bead flow cytometry, Alexa488-MEK5 binding to MEKK2 WT; actives lie on both sides; Q9Y2U5; actives 1.1% (n = 290,000); binding response (% of control), % at 10 µM; in the data active = binding response below about 67% or above about 130%
MEKK2wt confirm = raises or lowers MEK5 binding to wildtype human MEKK2, retest | bead flow cytometry, Alexa488-MEK5 binding to MEKK2 WT; actives lie on both sides | actives 2.4% (n = 5,900) | binding response (% of control), % at 10 µM | shares compounds with MEKK3 PB1 HTS; in the data active = binding response below about 16% or above about 210%; inactive = in between
MEKK2mut confirm = signal of MEK5 binding to mutant human MEKK2, retest; percent response, % at 10 µM; actives 2% (n = 5,900); shares compounds with MEKK3 PB1 HTS; bead flow cytometry, Alexa488-MEK5 binding to MEKK2 mutant; in the data active = percent response mostly above about 71%, no sharp cut-off; inactive = mostly below about 38%;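 also: higher means compound restores mutant binding toward wildtype level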
MEKK3-MEK5 inh = confirmation of inhibitors of MEK5 binding to human MEKK3 | shares compounds with MEKK3 PB1 HTS | bead flow cytometry, Alexa488-MEK5 binding to MEKK3; active compounds read low | binding response (% of control), % at 10 µM | actives 1.8% (n = 5,900) | AID 1894;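 active = binding response below 72% of control, or above a set upper limit, though filed actives all read lower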;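 also: 100% = DMSO only wells and 0% = binding blocked by excess unlabeled MEK5; lower values mean stronger disruption of MEK5 binding to MEKK3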
The depositor's hits bear a star; . = no result shown; [ ] = remark or other dose.

SMILES	MEKK3 PB1 HTS	ATG4B inh	Beta2AR agonist	MEKK2 mut-MEK5	Dynein cargo inh	MEKK2 WT-MEK5	MEKK2wt confirm	MEKK2mut confirm	MEKK3-MEK5 inh
COC(=O)C(=NNc1c(C)n(C)n(-c2ccccc2)c1=O)C(=O)OC	141*	6	-3	1	0.039	112	72	-16	74
COc1cc(OC)c(OC)cc1CN1CCN(S(=O)(=O)c2ccc(F)cc2)CC1	122*	-5	2	7	-0.15	119	102	5	103
Clc1ccc(OCCCNCc2ccccc2)c(Br)c1	105	9	-13	22	-0.29	153*	134	19	103
CCCC(CCC)c1nc2ccncc2[nH]1	99	12	0	-5	0.57	91	.	.	.
CCCOc1ccc(C2C(C(=O)c3ccc(C)o3)=C(O)C(=O)N2CCN2CCOCC2)cc1OC (stereo unspecified)	0.0*[inhibitor]	9	-9	-16	0.21	0.0*[inhibitor]	100	-3	103
CN(C)CCN(C(=O)c1ccc2ccccc2c1)c1nc2cc3c(cc2s1)OCCO3	102	0	-1	13	.	125	.	.	.
CCOc1cc(CNC2CCCC2)cc(Cl)c1OCc1ccc(F)cc1	101	-10	22	14	0.38	144*	149	26	97
CCCCC(=O)Nc1ccc(C(N)=O)cc1	107	-7	8	3	-1.2	101	.	.	.
O=C(Nc1sc2c(c1C(=O)O)CCC2)c1ccccc1Cl	103	12	11	1	.	103	.	.	.
CCOC(=O)c1c(NC(=O)CN2C(=O)NC3(CCCCC3)C2=O)sc(C)c1-c1ccc(C)cc1	101	5	20	4	-0.99	105	.	.	.
Cc1ccc(-n2[nH]c(C)c(/C=N/Nc3ccc([N+](=O)[O-])cc3[N+](=O)[O-])c2=O)cc1	101	14	18	16	0.37	104	.	.	.
Cc1ccccc1NC(=S)NCc1ccc2c(c1)cc(C)n2C	74*[inhibitor]	16	52*	-2	-0.29	61*[inhibitor]	109	7	105
CCOC(=O)c1c(NC(=O)COC(=O)c2ccc(C)s2)sc2c1CC(C)(C)NC2(C)C	.	-3	8	.	.	.	.	.	.
c1ccc(CSc2nnc(-c3ccco3)n2Cc2ccco2)cc1	102	11	-1	-4	0.24	95	.	.	.
O=C(CN1CCOCC1)Nc1nc(-c2ccc3c(c2)CCN3S(=O)(=O)c2ccccc2)cs1	2.0*[inhibitor]	-9	12	-26	-0.98	3.0*[inhibitor]	99	-9	101
C/C(=N/Nc1ccc([N+](=O)[O-])cc1)c1ccc(C)cc1C	112	8	11	8	0.35	148*	110	4	109
COC(=O)C1CCC(C)(C(=O)Nc2ccccc2)C1(C)C (stereo unspecified)	3.0*[inhibitor]	-10	-3	-20	-0.28	3.0*[inhibitor]	102	3	100
O=C(Cc1c[nH]c2ccccc12)N/N=C/c1ccc(F)cc1	139*	-9	5	0	-0.32	103	101	-6	100
CN(C)C(=O)COC(=O)c1cccc(CN2C(=O)c3ccccc3C2=O)c1	71*[inhibitor]	-12	-39	-3	0.035	84	100	0	103
COCCn1c(Sc2ccccc2)nc2c1c(=O)[nH]c(=O)n2C	2.0*[inhibitor]	-3	-4	-21	2.7	3.0*[inhibitor]	101	3	100
Cc1ccc(S(=O)(=O)NC(Cc2ccc(Cl)cc2)C(=O)O)cc1 (stereo unspecified)	104	0	-2	6	.	109	.	.	.
N#Cc1c(N)sc(=S)c2c1CCCC2	87	-18	35	-9	-0.25	66*[inhibitor]	92	-1	104
O=C(O)CC1SC(=Nc2cccc(C(F)(F)F)c2)NC1=O (stereo unspecified)	124*	-4	7	15	-1	133	91	-7	82
Fc1cccc(CNc2ncnc3cc(Cl)ccc23)c1F	102	4	2	4	.	104	.	.	.
CCc1cc(=O)oc2cc(C)cc(OCC(=O)N3CCC(C(=O)O)CC3)c12	102	-18	-10	-2	.	99	.	.	.
SMILES	MEKK3 PB1 HTS	ATG4B inh	Beta2AR agonist	MEKK2 mut-MEK5	Dynein cargo inh	MEKK2 WT-MEK5	MEKK2wt confirm	MEKK2mut confirm	MEKK3-MEK5 inh
CN(CC(=O)Nc1ccccc1Cl)C(=O)Cn1cnc2ccc(Cl)cc2c1=O	.	-4	-12	.	.	.	.	.	.
O=[N+]([O-])c1cc(C(F)(F)F)cc([N+](=O)[O-])c1NCCCNc1ccc([N+](=O)[O-])c2cccnc12	68*[inhibitor]	-3	6	0	-0.093	102	105	2	101
Cc1c(NC(=O)CSc2nnc3c4ccccc4n(CCc4ccccc4)c3n2)c(=O)n(-c2ccccc2)n1C	103	-5	2	6	-0.02	104	.	.	.
COc1ccc(N2CCN(C(=O)C(=O)c3cn(CC(=O)N4CCOCC4)c4ccccc34)CC2)cc1	95	-5	-10	-1	.	100	.	.	.
Cc1sc2nc(CSc3ccccc3)nc(NCCN(C)C)c2c1C	100	6	-1	0	-0.58	111	.	.	.
O=C(/C=C/c1ccccc1O)c1ccccc1	.	4	15	.	.	.	.	.	.
CC1=[N+]([O-])C(C)(C)N(O)C1(C)C	113	-6	4	30	-1.3	112	.	.	.
Cc1ccc(S(=O)(=O)Nn2c(O)c(C=C3N=c4ccccc4=N3)sc2=S)cc1	99	-2	6	-3	0.28	83	.	.	.
CC(Sc1nnnn1C)C(=O)NC1CCCC1 (stereo unspecified)	.	-7	-7	.	.	.	.	.	.
COc1cc(/C=C2\C(=O)ON=C2c2ccccc2)cc(OC)c1OC	97	-9	2	-7	-2	95	.	.	.
CCOC(=O)Oc1ccc2oc(=O)cc(C)c2c1	101	-1	-3	1	-0.24	101	.	.	.
CC(C)N(CCNC(=O)C1CCCN(c2ncnc3c2nc2n3CCCCC2)C1)Cc1ccccc1 (stereo unspecified)	101	2	-10	5	.	99	.	.	.
